According to publication PMC12580983 (RSC Advances, 2025):
Converted amounts (≈) assume the structure as drawn.

How the values were obtained:
A549 cells = assay: MTT cell viability assay, A549; assay type: cell-based, Human; settings: IC50 Vero cells / IC50 A549 cells
P. falciparum (Pf3D7) [1] = assay: Parasitemia and suppression of Pf3D7 culture after 72 h of treatment; assay type: cell-based, Plasmodium falciparum; settings: for percentage suppression of parasitemia: concentration not given
P. falciparum (Pf3D7) [2] = assay: SYBR green I fluorescence antiplasmodial assay; assay type: cell-based, Plasmodium falciparum; settings: for selectivity index (SI) towards Pf3D7: antimalarial selectivity, way of calculation not stated
Outline: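 Chloroquine-sensitive P. falciparum 3D7 was grown in O+ human erythrocytes (4% haematocrit) in RPMI 1640 with 25 mM HEPES and 0.5% Albumax I, at 37 °C under 5% O2/5% CO2/90% N2. Sorbitol-synchronised rings (2% haematocrit, 1% parasitaemia) got increasing concentrations in water. SYBR Green I was read after 0.08% Triton X-100, 1 h at 37 °C in the dark (ex 485/em 530 nm), chloroquine-well counts subtracted. IC50 came from dose–response curves.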

| Structure (SMILES) | Selectivity Index (SI) (A549 cells) | % Parasitemia (P. falciparum (Pf3D7) [1]; 12.5 μg mL^−1, 72 h) [%] | % Suppression (P. falciparum (Pf3D7) [1]; 12.5 μg mL^−1, 72 h) [%] | % Parasitemia (P. falciparum (Pf3D7) [1]; 100 μg mL^−1, 72 h) [%] | percentage suppression of parasitemia (P. falciparum (Pf3D7) [1]) [%] | % Suppression (P. falciparum (Pf3D7) [1]; 100 μg mL^−1, 72 h) [%] | IC50 (P. falciparum (Pf3D7) [2]; Plasmodium falciparum, 72 h, read-out: IC50 µM Pf3D7) [µg/mL] | selectivity index (SI) towards Pf3D7 (P. falciparum (Pf3D7) [2]) |
| --- | --- | --- | --- | --- | --- | --- | --- | --- |
| C/C(=N/NC(=O)c1cn(-c2ccccc2)nc1-c1ccc(F)cc1)c1c(O)cc(C)oc1=O [3a, (Z)-3-(4-fluorophenyl)-N′-(1-(4-hydroxy-6-methyl-2-oxo-2H-pyran-3-yl)ethylidene)-1-phenyl-1H-pyrazole-4-carbohydrazide] | 2.78 | 93.33 | 6.67 | 2.95 | 97 |  |  |  |
| C/C(=N/NC(=O)c1cn(-c2ccccc2)nc1-c1ccc(Cl)cc1)c1c(O)cc(C)oc1=O [3b, (Z)-3-(4-chlorophenyl)-N′-(1-(4-hydroxy-6-methyl-2-oxo-2H-pyran-3-yl)ethylidene)-1-phenyl-1H-pyrazole-4-carbohydrazide] | 3.25 | 68.38 | 31.62 | 62.57 |  | 37.43 |  |  |
| C/C(=N/NC(=O)c1cn(-c2ccccc2)nc1-c1ccc(Br)cc1)c1c(O)cc(C)oc1=O [3c, (Z)-3-(4-bromophenyl)-N′-(1-(4-hydroxy-6-methyl-2-oxo-2H-pyran-3-yl)ethylidene)-1-phenyl-1H-pyrazole-4-carbohydrazide] |  | 52.90 | 47.10 | 5.81 |  | 94.19 |  |  |
| C/C(=N/NC(=O)c1cn(-c2ccccc2)nc1-c1ccc(C)cc1)c1c(O)cc(C)oc1=O [3d, (Z)-3-(4-methylphenyl)-N′-(1-(4-hydroxy-6-methyl-2-oxo-2H-pyran-3-yl)ethylidene)-1-phenyl-1H-pyrazole-4-carbohydrazide] |  | 42.19 | 57.81 | 2.47 | 97 |  | 5.2 (≈ 11.8 µM) | 18.38 |
| C/C(=N/NC(=O)c1cn(-c2ccccc2)nc1-c1ccccc1)c1c(O)cc(C)oc1=O [3e, (Z)-N′-(1-(4-hydroxy-6-methyl-2-oxo-2H-pyran-3-yl)ethylidene)-1,3-diphenyl-1H-pyrazole-4-carbohydrazide] | 4.56 | 73.81 | 26.19 | 37.62 |  | 62.38 |  | 9.48 |
| CCN(CC)CCCC(C)Nc1ccnc2cc(Cl)ccc12 (stereo not drawn) [CQ, Chloroquine, reference compound] |  | 0.95 | 99.05 | 0.95 |  | 99.05 |  |  |
| N.N.O=C([O-])C1(C(=O)[O-])CCC1.[Pt+2] [Carboplatin, reference compound] | 2.57 |  |  |  |  |  |  |  |
| N.N.[Cl][Pt][Cl] [Cisplatin, reference compound] | 1.35 |  |  |  |  |  |  |  |
| C[C@@H]1C[C@H]2[C@@H]3CCC4=CC(=O)C=C[C@]4(C)[C@@]3(F)[C@@H](O)C[C@]2(C)[C@@]1(O)C(=O)CO [Dexamethasone, reference compound] | 0.23 |  |  |  |  |  |  |  |
